Screening data: PubChem BioAssay, several laboratories
NPY Y2 blocker – blocks the human neuropeptide Y Y2 receptor; P49146; NPY-Y2 expressing cells, antagonist mode; inhibition, % at 2.7 µM; 140,000 tested, 0.99% active; AID 793; in the data active = inhibition above about 17%;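 also: 0% = vehicle with agonist challenge and 100% = reference antagonist with challenge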
Rad51 HR inh – blocks human Rad51 in homologous recombination. hRad51 DNA strand exchange, fluorescence dequenching. inhibition, % at 10 µM. 200,000 tested, 0.085% active. AID 1385;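 active = inhibition above 40% at the single screening dose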;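 also: 0% = DMSO control wells and 100% = blanks with heterologous ssDNA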
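Material: Human Rad51 nucleoprotein filaments preassembled on unlabelled ssDNA | Also added: Labelled 47-mer dsDNA for strand exchange | Dosing: Single dose, 10 µM final compound | Schedule: 30-min compound preincubation and 15-min exchange, both room temperature | Technique: Fluorescence dequenching at 485/520 nm | Measure: Percent inhibition relative to plate controls and blanks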
NPY-Y1 PAM-ag – potentiators or agonists of human neuropeptide Y receptor Y1 | AID 1304 | activation, % at 3.6 µM | NPY-Y1 expressing cells, potentiator/agonist activation | 220,000 tested, 0.37% active; in the data active = activation above about 33%, passing the limit was not always enough;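 also: cells stimulated with NPY at EC10 then isoproterenol at EC100; 0% = low agonist plus stimulus and 100% = saturating agonist plus stimulus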
Target sequence (P25929 whole entry, looked up): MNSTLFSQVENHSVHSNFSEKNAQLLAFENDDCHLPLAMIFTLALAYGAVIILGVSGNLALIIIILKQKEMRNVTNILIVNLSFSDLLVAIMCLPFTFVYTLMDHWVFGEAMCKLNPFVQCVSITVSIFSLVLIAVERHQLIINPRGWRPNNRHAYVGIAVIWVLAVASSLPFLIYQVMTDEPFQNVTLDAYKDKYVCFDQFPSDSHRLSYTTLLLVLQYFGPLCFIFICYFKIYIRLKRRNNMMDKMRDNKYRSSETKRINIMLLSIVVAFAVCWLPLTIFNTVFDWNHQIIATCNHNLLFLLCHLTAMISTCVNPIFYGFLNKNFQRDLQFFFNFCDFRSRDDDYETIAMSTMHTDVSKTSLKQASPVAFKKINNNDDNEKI
NPY-Y1 antag – blocks the human neuropeptide Y Y1 receptor. HEK293-CNG Y1 cells, membrane potential fluorescence; NPY at EC95, then isoproterenol. inhibition, % at 3.6 µM. 200,000 tested, 1% active;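 active = inhibition above the campaign mean inhibition of all tested compounds plus 3 SD, cut at about 20% in these data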;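 also: 0% = DMSO wells given NPY plus isoproterenol and 100% = isoproterenol alone without NPY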
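Assay system: HEK293 Y1/CNG channel cell line; Doses: single compound dose of 3.6 µM, 0.4% DMSO; Timing: dye 3 h, compound 60 min room temperature, stimulation 45 min; Technique: Membrane-potential fluorescent dye readout; Measure: % inhibition of NPY effect.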
Measles CPE – protection of cells from measles virus | Measles virus-infected cells, CPE protection, absorbance | AID 841 | 140,000 tested, 1.5% active | protection (pct of control), % at 4 µM; in the data active = protection mostly above about 24%, no sharp cut-off; inactive = mostly below about 26%
NPY-Y2 PAM-ag – potentiators or agonists of human neuropeptide Y receptor Y2. cells expressing NPY-Y2, potentiator/agonist read-out. AID 1359. 220,000 tested, 0.45% active. P49146. activation, % at 3.6 µM; in the data active = activation above about 27%;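 also: cells stimulated with NPY near EC25 plus isoproterenol at EC100; 0% = vehicle plus submaximal agonist and 100% = vehicle plus saturating agonist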
* hit, by the source's call. Compounds with a hit are over-represented: about 2.8% of the library has one in this group of screens.

Results for CCOC(=O)c1cc(C#N)c(N2CCN(C(=O)c3cccc(C(F)(F)F)c3)CC2)nc1C(F)(F)F ?
Rad51 HR inh: 17; NPY-Y1 PAM-ag: -36; NPY-Y2 PAM-ag: -12

What do the screens show for `COCCSc1ccccc1C(=O)N1CCN(Cc2ccc3c(c2)OCO3)CC1`?
NPY Y2 blocker: 5; Rad51 HR inh: 6; NPY-Y1 PAM-ag: -21; NPY-Y1 antag: 5; Measles CPE: 51*; NPY-Y2 PAM-ag: 9

Results for CCOc1ccc(OCC)c(-c2c(=O)n(OCc3ccccc3C(=O)OC)c3ccccc3[n+]2[O-])c1 ?
NPY Y2 blocker: 2; Rad51 HR inh: 4; NPY-Y1 PAM-ag: -2; NPY-Y1 antag: 11; Measles CPE: 7; NPY-Y2 PAM-ag: -4

What do the screens show for `CCOc1ccc(C2CC(c3ccccc3C)n3ncnc3N2)cc1` (centres undefined)?
NPY Y2 blocker: 24*; Rad51 HR inh: -1; NPY-Y1 PAM-ag: -13; NPY-Y1 antag: 21*; Measles CPE: 18; NPY-Y2 PAM-ag: -12

How did CN1CCN(C(=O)C2CCN(c3ncc(C(F)(F)F)cc3Cl)CC2)CC1 do in these assays?
Rad51 HR inh: 3; NPY-Y1 PAM-ag: -3; NPY-Y1 antag: -3; NPY-Y2 PAM-ag: -4

How did CCn1c(C)nc2cc(-c3nnc(-c4c(-c5ccccc5)noc4C)o3)ccc21 do in these assays?
NPY Y2 blocker: 12; Rad51 HR inh: 4; NPY-Y1 PAM-ag: -25; NPY-Y1 antag: 3; Measles CPE: 50*; NPY-Y2 PAM-ag: -35

How did Cc1ccn2cc(CNS(=O)(=O)c3ccc(Cl)s3)nc2c1 do in these assays?
NPY Y2 blocker: 3; Rad51 HR inh: 8; NPY-Y1 PAM-ag: -10; NPY-Y1 antag: -4; Measles CPE: 29*; NPY-Y2 PAM-ag: -2

Results for COc1cccc(-c2cc(C(F)(F)F)nc(-n3ccc([N+](=O)[O-])n3)n2)c1 ?
Rad51 HR inh: -5; NPY-Y1 PAM-ag: 8; NPY-Y1 antag: 21*; NPY-Y2 PAM-ag: 6

Results for CCc1[nH]nc2c1C(c1cccc(OC(=O)N3CCOCC3)c1)C(C#N)=C(N)O2 (centres undefined) ?
NPY Y2 blocker: 5; Rad51 HR inh: -1; NPY-Y1 PAM-ag: -2; NPY-Y1 antag: 11; Measles CPE: 7; NPY-Y2 PAM-ag: 4

Results for CCc1nc2ccc(C)cc2c(C(=O)NC2CCCCC2C)c1C (centres undefined) ?
NPY Y2 blocker: 30*; Rad51 HR inh: -5; NPY-Y1 PAM-ag: -97; NPY-Y1 antag: 64*; Measles CPE: 3; NPY-Y2 PAM-ag: -53

Results for COc1ccc(C)cc1S(=O)(=O)N1CCOCC1 ?
Rad51 HR inh: -2; NPY-Y1 PAM-ag: 7; NPY-Y1 antag: -2; NPY-Y2 PAM-ag: -2

How did COc1ccc(NC(=S)NC2CCCCC2)cn1 do in these assays?
Rad51 HR inh: -4; NPY-Y1 PAM-ag: 20; NPY-Y1 antag: 3; NPY-Y2 PAM-ag: 7

Results for OC(CNCc1ccc(F)cc1)(c1ccccc1)c1ccc(F)cc1 (centres undefined) ?
NPY Y2 blocker: 9; Rad51 HR inh: 1; NPY-Y1 PAM-ag: -8; NPY-Y1 antag: 9; Measles CPE: 10; NPY-Y2 PAM-ag: -1

How did O=C(c1ccccc1)c1ccc(OCC(O)CN2CCCCC2)cc1 (centres undefined) do in these assays?
NPY Y2 blocker: 5; Rad51 HR inh: -2; NPY-Y1 PAM-ag: 3; NPY-Y1 antag: 6; Measles CPE: 26; NPY-Y2 PAM-ag: -20

How did O=C(c1ccc2c(c1)OCO2)N(Cc1ccco1)C1(C(=O)NC2CCCCC2)CCCCC1 do in these assays?
NPY Y2 blocker: 28*; Rad51 HR inh: -8; NPY-Y1 PAM-ag: -44; NPY-Y1 antag: 51*; Measles CPE: 2; NPY-Y2 PAM-ag: -7

How did CN1C=CC=C/C1=C1\SC(=S)N(C2CCCCC2)C1=O do in these assays?
NPY Y2 blocker: -2; Rad51 HR inh: 5; NPY-Y1 PAM-ag: 114*; NPY-Y1 antag: -10; Measles CPE: 8; NPY-Y2 PAM-ag: 106*

Results for CN1C(c2ccc(F)cc2)=CS/C1=C(\C#N)c1nnc2n1-c1ccccc1SC2 ?
NPY Y2 blocker: 8; Rad51 HR inh: 2; NPY-Y1 PAM-ag: -10; NPY-Y1 antag: 4; Measles CPE: 31*; NPY-Y2 PAM-ag: -4

How did CCOC(=O)C1CCN(c2ncnc3c2cnn3-c2ccccc2)CC1 do in these assays?
NPY Y2 blocker: 5; Rad51 HR inh: -1; NPY-Y1 PAM-ag: -25; NPY-Y1 antag: 1; Measles CPE: 4; NPY-Y2 PAM-ag: 5
